Screening results (PubChem BioAssay)
SIAE primary = human SIAE inhibitors, primary screen, biochemical, fluorescence polarization, FP-Rh probe, 1536-well HTS; Sialate O-acetylesterase (Homo sapiens), Q9HAT2; SIAE FP-Rh probe binding; inhibition, % at 9.66 µM; actives 0.69% (n = 370,000);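 active means inhibition above a cutoff: mean of compounds within the control limits plus 3 SD of those, cut at about 17% in these data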
Target sequence (Q9HAT2 whole entry, looked up): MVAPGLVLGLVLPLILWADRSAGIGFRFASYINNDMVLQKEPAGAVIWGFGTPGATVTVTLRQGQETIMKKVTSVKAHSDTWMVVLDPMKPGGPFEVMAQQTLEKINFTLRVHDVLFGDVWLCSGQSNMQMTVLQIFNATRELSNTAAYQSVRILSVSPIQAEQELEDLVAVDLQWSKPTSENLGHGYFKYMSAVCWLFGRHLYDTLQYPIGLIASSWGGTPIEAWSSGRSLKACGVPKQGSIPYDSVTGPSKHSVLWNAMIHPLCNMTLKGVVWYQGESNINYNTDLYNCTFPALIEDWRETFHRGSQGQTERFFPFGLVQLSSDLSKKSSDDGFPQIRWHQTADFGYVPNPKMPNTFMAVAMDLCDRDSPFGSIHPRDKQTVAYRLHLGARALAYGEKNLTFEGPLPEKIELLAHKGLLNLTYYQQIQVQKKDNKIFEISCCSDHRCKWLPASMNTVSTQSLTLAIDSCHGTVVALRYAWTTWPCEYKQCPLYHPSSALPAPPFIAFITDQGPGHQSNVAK
rCAG binder = binders of r(CAG) RNA repeats, primary screen, biochemical, fluorescence. r(CAG) RNA repeat, TO-PRO-1 dye displacement fluorescence. inhibition, % at 3 µM. actives 1.3% (n = 370,000). AID 651821, 2012;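 active means inhibition above the plate cutoff, the mean of all test compounds on that plate plus 3 SD, cut at about 35% in these data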;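 further: higher means more dye released from RNA so lower well fluorescence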
HTRA1 inhibitor = HTRA1 serine protease inhibitors, primary screen, biochemical, fluorescence polarization, HTS; recombinant HTRA1, FP-rhodamine activity-based probe; actives 0.5% (n = 340,000); AID 504803, 2011; Q92743; inhibition, % at 5.96 µM; in the data active means inhibition above about 36%
PRMT1 inh = PRMT1 methyltransferase inhibitors, primary screen, biochemical, fluorescence polarization; AID 652257, 2013; inhibition, % at 2.79 µM; actives 1.3% (n = 370,000); recombinant PRMT1, activity-based probe fluorescence polarization;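 active means inhibition above about 21% made by adding two undisclosed values, limit read from the data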
mABHD4 FP = ABHD4 inhibitors, primary screen, biochemical, fluorescence polarization, mouse; (Lyso)-N-acylphosphatidylethanolamine lipase (Mus musculus), Q8VD66; purified mABHD4, FP-Rh probe fluorescence polarization; inhibition, % at 8.92 µM; actives 0.54% (n = 370,000); AID 720543, 2013;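 active means inhibition exceeding the mean over every tested compound plus 3 SD, cut at about 30% in these data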
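Material: mouse ABHD4 enzyme, wild type; Benchmarks: S159A mutant high control, sample median low control; Buffer or medium: HEPES pH 7.0, NaCl, Pluronic buffer; Signal: fluorescence polarization; Read-out: percent inhibition of probe binding, normalized to plate controls; Timing: pre-incubation 45 min, probe exposure 60 min, at 25 °C; Dosing: 8.92 µM, single dose.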
rCAG bind conf = small molecules binding CAG repeat RNA – biochemical, fluorescence, confirmation. shares compounds with rCAG binder. r(CAG) RNA repeat, TO-PRO-1 dye displacement fluorescence. inhibition, % at 3 µM. actives 70% (n = 4,300);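 active means inhibition above a per-plate cutoff, the mean inhibition of sample wells plus 3 SD, cut at about 35% in these data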;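 further: loss of TO-PRO-1 fluorescence as compound displaces dye from 1x1 AA loop RNA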
dCAG dye counter = displacement of TO-PRO-1 from CAG DNA duplex, counter-screen for rCAG RNA repeat binder project, biochemical, fluorescence, TO-PRO-1 dye, d(CAG) DNA oligo. shares compounds with rCAG binder. d(CAG) DNA oligo TO-PRO-1 dye displacement. inhibition, % at 3 µM. actives 94% (n = 4,300). AID 652068, 2013;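 active means inhibition above its plate's cutoff, the mean test-well inhibition plus 3 SD, cut at about 4.8% in these data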;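 further: hits displace the dye from DNA and so lower well fluorescence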
Of the large screens only hits and unclear results are named; the others gave an inactive call (follow-up assays come after a bar, where shown). The list is not random: actives were taken first. Their share in the collection is about 3.3%.

C[C@]12Cc3ccccc3C1CC1=N[C@@H](c3ccc(C(F)(F)F)cc3)O[C@@]13C[C@@H]2C(=O)N3C1CCN(Cc2ccccc2)CC1 (stereo partly specified)	none (no result: HTRA1 inhibitor)
Cc1c(CCC(=O)O)c(=O)oc2cc3occ(-c4ccc(Br)cc4)c3cc12	rCAG binder 37 | rCAG bind conf 62 | dCAG dye counter 24
Cc1ccc2[nH]c3c(c2c1)CCc1cn[nH]c1-3	rCAG binder 47 | rCAG bind conf inactive | dCAG dye counter 5.0
O=C(NC1CCCc2c1cnn2-c1ccc(F)cc1F)c1cccs1 (stereo unspecified)	none (no result: rCAG binder, HTRA1 inhibitor)
COC(=O)C1=C(Nc2ccccc2NC(=O)CCCC(=O)O)CSC1	none (no result: HTRA1 inhibitor)
CN(CCO)C1CN(Cc2cn(Cc3ccccc3C(F)(F)F)nn2)S(=O)(=O)C1 (stereo unspecified)	none (no result: HTRA1 inhibitor)
CCNS(=O)(=O)c1ccc(NC(=S)N2CCc3ccccc32)cc1	none
COC(=O)[C@]12C[C@H](CC(=O)NCc3ccccc3)C(=O)N(CCC3=CCCCC3)C1=C[C@H](COCc1ccccc1)O[C@@H]2C	none (no result: HTRA1 inhibitor)
Cc1ccc(S(=O)(=O)Nc2nc(C)c(C(=O)Nc3ccccc3)s2)cc1	rCAG binder 36 | rCAG bind conf inactive | dCAG dye counter inactive
CCCC(NC(=O)CCc1c(C)c2cc3c(-c4ccccc4)coc3cc2oc1=O)C(=O)O (stereo unspecified)	rCAG binder 36 | rCAG bind conf 41 | dCAG dye counter 11
CC(C)c1ccc(CC(=O)N2CCC2(C)C(=O)NS(=O)(=O)c2ccc(Cl)s2)cc1 (stereo unspecified)	rCAG binder 40 (no result: HTRA1 inhibitor) | rCAG bind conf 41 | dCAG dye counter 11
O=S(=O)(c1cc(O)ccc1O)c1cccc2c(S(=O)(=O)c3cc(O)ccc3O)cccc12	rCAG binder 43 | rCAG bind conf 36 | dCAG dye counter 24
CCOc1cc(/C=C2/SC(=S)N(Cc3ccccc3)C2=O)ccc1O	rCAG binder 37 | rCAG bind conf 42 | dCAG dye counter 24
Cc1nc2cc(NS(=O)(=O)c3cccc4cccnc34)ccc2s1	none
COc1ccc(-n2c(SCC(=O)Nc3ccc(S(=O)(=O)Nc4nccs4)cc3)nnc2-c2ccco2)cc1	rCAG binder 74 (no result: HTRA1 inhibitor) | rCAG bind conf 69 | dCAG dye counter 30
O=C1CCC[C@H]2Cc3nc4ccccc4cc3C[C@]23CCCN13	none (no result: rCAG binder, HTRA1 inhibitor)
COc1cc(-c2cc(C(=O)Nc3cc(S(=O)(=O)N4CCOCC4)ccc3O)c3ccccc3n2)cc(OC)c1OC	rCAG binder 72 | rCAG bind conf 74 | dCAG dye counter 35
CCc1ccc([C@H]2C(C(=O)O)=C[C@@H](CC3CCCC3)N2S(=O)(=O)c2ccc(C)cc2)cc1	rCAG binder 76 | rCAG bind conf 62 | dCAG dye counter 26
O=C(Nc1ccc(C(=O)O)cc1)/C(=C\c1ccc2c(c1)OCO2)NC(=O)c1ccc(Br)cc1	rCAG binder 39 | rCAG bind conf inactive | dCAG dye counter 8.0
Nn1c(SCC(=O)Nc2ccc(F)cc2)nnc1C1CCCCC1	none
C=CCOC(=O)N[C@H](c1ccccc1)[C@H](C)/C=C/CC(=O)OC	none (no result: HTRA1 inhibitor)
Cc1ccc(C(=O)Nc2ccccc2C(=O)O)cc1S(=O)(=O)NC1CCCCC1	rCAG binder 70 | rCAG bind conf 61 | dCAG dye counter 22
O=C(NCc1ccccc1)[C@@H]1CCCN1C(=O)[C@H]1CCCN1C(=O)c1cccc(F)c1	none (no result: HTRA1 inhibitor)
Cc1c(C(=O)N2CCN(CCc3ccccn3)CC2)oc2ccc(F)cc12	none
COc1cc(/C=C/C(=O)c2ccccc2)cc(OC)c1OC	none (no result: rCAG binder, HTRA1 inhibitor)
CCC1CCCCN1C(=O)c1cccc(S(=O)(=O)Nc2cc(C(F)(F)F)ccc2Cl)c1 (stereo unspecified)	rCAG binder 36 | rCAG bind conf 56 | dCAG dye counter 16
COc1ccc2c(ccc[n+]2CC(=O)c2ccccc2)c1	none
